According to ChEMBL document CHEMBL3588803, “Design, synthesis and pharmacology of 1,1-bistrifluoromethylcarbinol derivatives as liver X receptor β-selective agonists” (Bioorg Med Chem Lett, 2015):
pEC50: −log10 of the molar value.

Columns and labels:
[1] = tested on: Syrian golden hamster; assay: Drug level in CE-2 chow diet-fed golden Syrian hamster treated with 100 mg/kg, po 3-(4-(4-(1,1,1,3,3,3-Hexafluoro-2-hydroxypropan-2-yl)-2,6-di-n-propylphenoxy)-butyl)-5-(4-(1-methylethoxy)phenyl)-5-methylimidazolidine-2,4-dione assessed as compound formation after 0.5 to 24 hrs by HPLC-LC-MS/MS method; assay type: ADME, organism-based, Mesocricetus auratus; details: in vivo
[2] = target: T1, Oxysterols receptor LXR-beta (Homo sapiens, UniProt P55055); assay: Agonist activity at LXRbeta (unknown origin)
T1 sequence (P55055 whole entry): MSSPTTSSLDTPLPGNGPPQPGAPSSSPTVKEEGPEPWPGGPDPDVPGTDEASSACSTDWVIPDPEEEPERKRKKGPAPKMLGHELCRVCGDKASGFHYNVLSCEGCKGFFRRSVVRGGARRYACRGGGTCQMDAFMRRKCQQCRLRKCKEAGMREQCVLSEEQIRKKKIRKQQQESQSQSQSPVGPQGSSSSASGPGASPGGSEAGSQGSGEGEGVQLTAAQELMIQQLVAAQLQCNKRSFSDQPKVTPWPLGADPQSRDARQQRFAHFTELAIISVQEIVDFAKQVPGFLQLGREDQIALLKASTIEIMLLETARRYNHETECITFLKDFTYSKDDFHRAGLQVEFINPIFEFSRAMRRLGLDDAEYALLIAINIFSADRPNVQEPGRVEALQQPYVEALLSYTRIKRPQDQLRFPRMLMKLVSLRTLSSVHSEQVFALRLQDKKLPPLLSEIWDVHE

[3] = target: T2, Oxysterols receptor LXR-alpha (Homo sapiens, UniProt Q13133); assay: Agonist activity at LXRalpha (unknown origin) expressed in CHOK1 cells incubated for 24 hrs by GAL4-responsive luciferase reporter gene assay; assay type: cell-based, CHO-K1
T2 sequence (Q13133 whole entry): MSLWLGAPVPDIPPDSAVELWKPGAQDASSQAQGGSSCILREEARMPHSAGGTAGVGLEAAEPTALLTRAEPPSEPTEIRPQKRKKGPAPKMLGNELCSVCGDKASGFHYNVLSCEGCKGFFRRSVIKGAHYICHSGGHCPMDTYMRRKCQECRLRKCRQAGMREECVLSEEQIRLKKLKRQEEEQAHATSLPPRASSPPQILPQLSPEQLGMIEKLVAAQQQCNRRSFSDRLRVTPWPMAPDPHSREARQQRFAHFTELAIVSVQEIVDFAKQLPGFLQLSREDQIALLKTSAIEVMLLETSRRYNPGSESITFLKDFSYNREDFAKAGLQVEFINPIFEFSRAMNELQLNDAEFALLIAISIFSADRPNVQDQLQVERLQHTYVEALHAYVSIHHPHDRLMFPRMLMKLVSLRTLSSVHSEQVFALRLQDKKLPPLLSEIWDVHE
In short: (§1)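 CHO-K1 cells carrying the GAL4-responsive pG5luc reporter and a GAL4-LXR LBD construct were seeded at 20,000 cells/well in HAM-F12 with 10% immobilized fetal bovine serum, penicillin G and streptomycin, at 37 °C and 5% CO2. After 24 h, compound was added at 0.01–30 µM for a further 24 h. Luminescence was read with Bright-Glo substrate. EC50 is the mean of two independent experiments.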

[4] = target: T3, Oxysterols receptor LXR-beta (Homo sapiens) (UniProt P55055); assay: Agonist activity at LXRbeta (unknown origin) expressed in CHOK1 cells incubated for 24 hrs by GAL4-responsive luciferase reporter gene assay relative to 10 uM T0901317; assay type: cell-based; details: CHO-K1
T3 sequence (whole entry): T1 sequence (P55055 whole entry)
In short: (§2)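 The GAL4-LXR LBD luciferase reporter was run in CHO-K1 cells. Cells were seeded at 20,000/well in HAM-F12 with 10% immobilized FBS and antibiotics for 24 h, then exposed to compound at 0.01, 0.1, 1, 10 and 30 µM for 24 h, with a Bright-Glo luminescence read-out. Values are means of two independent experiments.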

[5] = target: T4, Oxysterols receptor LXR-alpha (Homo sapiens) (UniProt Q13133); assay: Agonist activity at LXRalpha (unknown origin) expressed in CHOK1 cells incubated for 24 hrs by GAL4-responsive luciferase reporter gene assay relative to 10 uM T0901317; assay type: cell-based; details: CHO-K1; in short: as §2
T4 sequence (whole entry): T2 sequence (Q13133 whole entry)

[6] = target: T1, Oxysterols receptor LXR-beta; assay: Agonist activity at LXRbeta (unknown origin) expressed in CHOK1 cells incubated for 24 hrs by GAL4-responsive luciferase reporter gene assay; assay type: cell-based, CHO-K1; in short: as §1
[7] = Clearance in hamster hepatic microsomes; assay type: ADME; details: cricetinae, liver microsomes; read-out: CLH
[8] = Clearance in human hepatic microsomes; assay type: ADME; details: liver microsomes, read-out: CLH
[9] = Clearance in mouse hepatic microsomes; assay type: ADME; details: liver microsomes, read-out: CLH
[10] = tested on: Hamster; assay: Hypolipidemic effect in Bio F1B hamster fed with high fat and cholesterol diet assessed as LDL-cholesterol level at 10 mg/kg, po relative to control; assay type: functional, Cricetinae
[11] = tested on: Hamster; assay: Hypolipidemic effect in Bio F1B hamster fed with high fat and cholesterol diet assessed as total cholesterol level at 10 mg/kg, po relative to control; assay type: functional, Cricetinae
[12] = tested on: Hamster; assay: Hypolipidemic effect in Bio F1B hamster fed with high fat and cholesterol diet assessed as lipid-accumulation area in aortic arch at 10 mg/kg, po relative to control; assay type: functional, Cricetinae
[13] = tested on: Hamster; assay: Increase in ABCG5 gene expression in Bio F1B hamster intestine at 10 mg/kg, po; assay type: functional, Cricetinae
[14] = tested on: Hamster; assay: Increase in ABCG8 gene expression in Bio F1B hamster intestine at 10 mg/kg, po; assay type: functional, Cricetinae
[15] = tested on: Hamster; assay: Hypolipidemic effect in Bio F1B hamster fed with high fat and cholesterol diet assessed as HDL-cholesterol level at 10 mg/kg, po relative to control; assay type: functional, Cricetinae
[16] = tested on: Hamster; assay: Effect in lipid profiles in Bio F1B hamster fed with high fat and cholesterol diet assessed as triglyceride level at 10 mg/kg, po relative to control; assay type: organism-based; details: cricetinae, in vivo
[17] = tested on: Hamster; assay: Increase in ABCA1 gene expression in Bio F1B hamster peripheral blood at 10 mg/kg, po; assay type: functional, Cricetinae
[18] = tested on: Hamster; assay: Increase in ABCA1 gene expression in Bio F1B hamster intestine at 10 mg/kg, po; assay type: functional, Cricetinae

pEC50 [3] | Emax [4] [%] | Emax [5] [%] | pEC50 [6] | SMILES | further results
– | – | – | – | CCCc1cc(C(O)(C(F)(F)F)C(F)(F)F)cc(CCC)c1OCCCC(=O)O | Drug metabolism [1]: metabolite_detected
– | – | – | – | O=C(O)Cc1cccc(OCCCN(Cc2cccc(C(F)(F)F)c2Cl)CC(c2ccccc2)c2ccccc2)c1 | pEC50 [2]: 6.40
6.22 | 118 | 118 | 6.15 | CCCc1cc(C(O)(C(F)(F)F)C(F)(F)F)cc(CCC)c1OCCCCN1C(=O)NC(CC)(c2ccc3c(c2)OCO3)C1=O (centres undefined) | –
5.64 | 72 | 42 | 5.89 | CCCc1cc(C(O)(C(F)(F)F)C(F)(F)F)ccc1OCCCCN1C(=O)NC(CCC)(c2ccc3c(c2)OCO3)C1=O (centres undefined) | –
5.77 | 118 | 54 | 6.30 | CCCc1cc(C(O)(C(F)(F)F)C(F)(F)F)ccc1OCCCCN1C(=O)NC(C)(c2ccc3c(c2)OCO3)C1=O (centres undefined) | microsomal CLint [7]: 351 µL/min/mg; microsomal CLint [8]: 31 µL/min/mg; microsomal CLint [9]: 73 µL/min/mg
5.82 | 172 | 72 | 6.15 | CCCc1cc(C(O)(C(F)(F)F)C(F)(F)F)ccc1OCCCCN1C(=O)NC(CC)(c2ccc3c(c2)OCO3)C1=O (centres undefined) | –
– | – | – | – | O=S(=O)(c1ccccc1)N(CC(F)(F)F)c1ccc(C(O)(C(F)(F)F)C(F)(F)F)cc1 [T091317] | Activity [10]: 75%; Activity [11]: 124%; Activity [12]: 40%; fold change (FC) [13]: 1.5; fold change (FC) [14]: 1.4; Activity [15]: 76%; Activity [16]: 251%; fold change (FC) [17]: 1.3; fold change (FC) [18]: 3.4
6.40 | 101 | 89 | 7.00 | CCCc1cc(C(O)(C(F)(F)F)C(F)(F)F)cc(CCC)c1OCCCCN1C(=O)NC(C)(c2ccc3c(c2)OCO3)C1=O (centres undefined) | –
